Test results reported in ChEMBL document CHEMBL1142077, “Inhibition of Plasmodium falciparum oocyst production by membrane-permeant cysteine protease inhibitor E64d” (2007).
Calls of active or inactive are those of the source. The rule behind the calls is not given here.

Experiments:
Plasmodium falciparum [1] = assay: Inhibition of Pfs230 processing after 1 hrs in Plasmodium falciparum 3D7 at 10 uM in emergence medium with 0.001% saponin; type: functional, organism-based
Method in brief: (§1)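 Mature stage V 3D7 gametocytes preincubated 1 h at 37°C in complete RPMI 1640 with inhibitor or DMSO (saponin 0.001% present or absent during this incubation). Cells then pelleted and resuspended in an equal volume of emergence medium (10 µM xanthurenic acid, glucose, NaCl, 8 mM Tris-Cl pH 8.2) at RT. Medium harvested after 1 h and clarified by centrifugation. Readout: immunoblot with Pfs230 region A (aa 304–378) antibodies, scoring 47-kDa and 35-kDa fragments.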

Plasmodium falciparum [2] = assay: Inhibition of gametogenesis after 1 hrs in Plasmodium falciparum 3D7 at 10 uM in emergence medium; type: functional, organism-based
Method in brief: (§2)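 Mature 3D7 gametocytes incubated 1 h with inhibitor or an equal volume of DMSO, then pelleted. Gametogenesis triggered by adding an equal volume of emergence medium (xanthurenic acid, pH 8.2, RT). Scored on Giemsa-stained thin smears before and 15 min after the stimulus (emergence), and by bright-field observation of exflagellation centers 15–30 min after the stimulus.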

Plasmodium falciparum [3] = assay: Inhibition of exflagellation after 1 hrs in Plasmodium falciparum 3D7 at 10 uM in emergence medium; type: functional, organism-based; method in brief: as §2
Plasmodium falciparum [4] = assay: Inhibition of Pfs230 processing after 1 hrs in Plasmodium falciparum 3D7 at 100 uM in emergence medium; type: functional, organism-based; method in brief: as §1
Plasmodium falciparum [5] = assay: Inhibition of Pfs230 processing after 1 hrs in Plasmodium falciparum 3D7 at 10 uM in emergence medium; type: functional, organism-based; method in brief: as §1
Plasmodium falciparum [6] = assay: Inhibition of oocyst production after 7 days in Anopheles stephensi SxK Nij fed human serum infected with Plasmodium falciparum 3D7 stage V gametocyte at 10 uM for 1 hr; type: functional, organism-based
Method in brief: (§3)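 Strain 3D7 stage V gametocyte cultures treated 1 h with inhibitor or DMSO, 0.3 ml pelleted onto 150 µl packed erythrocytes, supernatant replaced by 120 µl normal human serum with active complement; membrane feeder at 39°C, mosquitoes gorge 10 min, kept 7 days at 26°C, >80% humidity. Midguts mercurochrome-stained, oocysts counted; geometric mean per midgut versus DMSO control gives percent reduction; Kruskal-Wallis.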

Plasmodium falciparum [7] = assay: Inhibition at day 7 of Plasmodium falciparum 3D7 oocyst production in human serum at 100 uM for 1 hrs prior to feeding Anopheles stephensi SxK Nij; type: functional; conditions: 3D7, Serum; method in brief: as §3
Plasmodium falciparum [8] = assay: Inhibition of oocyst production after 7 days in Anopheles stephensi SxK Nij fed human serum infected with Plasmodium falciparum NF54 stage V gametocyte at 100 uM for 15 min; type: functional
Method in brief: (§4)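 Isolate NF54 stage V gametocytes treated for stated times with 100 µM inhibitor or DMSO, pelleted onto packed erythrocytes in normal human serum with active complement, membrane-fed (39°C) to Anopheles stephensi SxK Nij for 10 min; mosquitoes kept 7 days at 26°C. Midguts mercurochrome-stained, oocysts counted, 16 to 20 mosquitoes per feeding; geometric mean oocysts per midgut versus control; Kruskal-Wallis.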

Plasmodium falciparum [9] = assay: Inhibition of oocyst production after 7 days in Anopheles stephensi SxK Nij fed human serum infected with Plasmodium falciparum NF54 stage V gametocyte at 100 uM for 1 hr; type: functional; method in brief: as §4
Plasmodium falciparum [10] = assay: Inhibition of gametogenesis after 1 hrs in Plasmodium falciparum 3D7 at 100 uM in emergence medium; type: functional, organism-based
Plasmodium falciparum [11] = assay: Gametocyte morphology as exflagellation after 15-30 min in Plasmodium falciparum 3D7 at 100 uM for 1hr in emergence medium; type: functional, organism-based
Plasmodium falciparum [12] = assay: Inhibition of oocyst production after 7 days in Anopheles stephensi SxK Nij fed human serum infected with Plasmodium falciparum NF54 stage V gametocyte at 100 uM for 30 min; type: functional; method in brief: as §4

With `CC(C)C[C@H](NC(=O)C(CCc1ccccc1)NC(=O)CF)C(=O)NC(=O)N1CCOCC1` (some centres not stated) the Activity (Plasmodium falciparum [1]) was “Active”, the Activity (Plasmodium falciparum [2]) was “inactive” and the Activity (Plasmodium falciparum [3]) was “inactive”. The Activity (Plasmodium falciparum [4]) was “inactive” and the Activity (Plasmodium falciparum [5]) was “inactive”.
In the case of `CCOC(=O)[C@H]1O[C@@H]1C(=O)N[C@@H](CC(C)C)C(=O)NCCC(C)C` [ALOXISTATIN], the Activity (Plasmodium falciparum [6]) is reported as “inactive”, the inhibition at 100 µM (Plasmodium falciparum [7]) is reported as 81% and the inhibition at 100 µM (Plasmodium falciparum [8]) is reported as 79%. The inhibition at 100 µM (Plasmodium falciparum [9]) was 100%, the Activity (Plasmodium falciparum [10]) was “inactive” and the Activity (Plasmodium falciparum [11]) was “inactive”. It also gave an inhibition at 100 µM (Plasmodium falciparum [12]) of 98%.
